Source: PubChem
In the library only some 2.1% were active in any assay of this set; here they are far more common.
PKA-R2B act: activators of PKA-R2B holoenzyme, primary screen, biochemical, fluorescence polarization, Cy5-IP20, human. PKA-R2B holoenzyme dissociation; R2B truncated from residue 108, S112A mutant; 0% DMSO only, 100% 113 µM cGMP. cAMP-dependent protein kinase catalytic subunit beta (Homo sapiens) + cAMP-dependent …. activation, % at 11.4 µM. 0.079% of 340,000 active. AID 504700, 2011;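 active means activation above a cutoff set at the mean over all compounds plus 3 SD, cut at about 18% in these data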;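 further: higher means more holoenzyme dissociation and a rise in polarization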
Target sequence (P31323 whole entry, looked up, other chains not shown, the tested form may be a part): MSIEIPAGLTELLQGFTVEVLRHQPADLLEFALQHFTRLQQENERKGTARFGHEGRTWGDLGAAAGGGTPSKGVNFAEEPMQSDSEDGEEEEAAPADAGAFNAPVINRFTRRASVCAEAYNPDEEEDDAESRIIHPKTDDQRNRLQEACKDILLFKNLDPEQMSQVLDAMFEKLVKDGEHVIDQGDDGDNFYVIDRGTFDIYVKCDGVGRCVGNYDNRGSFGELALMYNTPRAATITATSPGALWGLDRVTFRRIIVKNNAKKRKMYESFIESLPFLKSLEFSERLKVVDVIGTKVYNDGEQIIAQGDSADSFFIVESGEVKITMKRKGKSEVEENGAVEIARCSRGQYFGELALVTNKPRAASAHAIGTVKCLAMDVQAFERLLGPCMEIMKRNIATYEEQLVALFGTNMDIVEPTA
MsrA act: bovine MsrA enzyme activators, primary screen, biochemical, absorbance, HTS | Methionine sulfoxide reductase A (Bos taurus) | purified bovine MsrA, absorbance read-out | activation, % at 10.6 µM | 0.3% of 360,000 active; in the data active means activation above about 7.5%;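 further: 0% = vehicle and 100% = reference activator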
VIM-2 inhibitor: VIM-2 metallo-beta-lactamase inhibitors, primary screen, biochemical, epi-absorbance readout, Pseudomonas aeruginosa enzyme. purified VIM-2, nitrocefin hydrolysis, epi-absorbance fluorescence. inhibition, % at 5.6 µM. 0.89% of 290,000 active. AID 1527, 2009;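 active means inhibition above the mean of all tested compounds plus 3 SD, cutoff set per screening run, cut at about 7.5% in these data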;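 further: red hydrolysis product quenches plate fluorescence so inhibitors raise well fluorescence; 0% = enzyme with DMSO and 100% = DMSO without enzyme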
IMP-1 inh: IMP-1 metallo-beta-lactamase inhibitors, primary screen, biochemical, epi-absorbance readout, Pseudomonas aeruginosa enzyme | metallo-beta-lactamase IMP-1 (Pseudomonas aeruginosa) | purified IMP-1, nitrocefin hydrolysis, epi-absorbance fluorescence | inhibition, % at 5.6 µM | 0.45% of 290,000 active;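 active means inhibition above the mean plus 3 SD of all compounds in the same screening run, cut at about 4.5% in these data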;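 further: 0% = IMP-1 with DMSO and 100% = DMSO wells lacking enzyme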
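System: Purified recombinant IMP-1 metallo-beta-lactamase enzyme | Measured by: Fluorescence quenching readout, ex 480/em 530 nm | Replication: Singlicate | Incubation: 15 min preincubation plus 25 min reaction at 25 °C | Evaluation: Percent inhibition from optical density relative to buffer-blank wells | Benchmarks: DMSO with and without IMP-1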
MsrA inh: bovine MsrA enzyme inhibitors, primary screen, biochemical, absorbance, HTS; Methionine sulfoxide reductase A (Bos taurus); purified bovine MsrA, absorbance read-out; inhibition, % at 15.5 µM; 0.75% of 360,000 active; in the data active means inhibition above about 4.5%;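 further: 0% = vehicle wells with enzyme and 100% = reference inhibitor wells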
PKA-R1A act: activators of PKA-R1A holoenzyme, primary screen, biochemical, fluorescence polarization, Cy5-IP20, bovine R1A, mouse PKAc. cAMP-dependent protein kinase type I-alpha regulatory subunit (Bos taurus) + …. PKA-R1A dissociation; scaled: DMSO 0%, 113 µM cGMP 100%. activation, % at 11.4 µM. 0.083% of 340,000 active. AID 504707, 2011;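 active means percent activation above the mean of all tested compounds plus 3 SD, cut at about 19% in these data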;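 further: higher means more PKAc released from R1A so a rise in polarization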
* marks the source's active call; other numbers are inactive results.

`Cc1csc(=O)n1CC(=O)OCC(=O)Nc1ccccc1C(C)C` gave PKA-R2B act 6.6, MsrA act -1.8, MsrA inh 0.0 and PKA-R1A act 4.7.
For Cc1c(Br)cnn1C(C)C(=O)N1CCN(c2ccccc2F)CC1 (stereo unspecified) the results were PKA-R2B act 6.2, MsrA act 1.7, MsrA inh 0.4 and PKA-R1A act 1.6.
Screening Cc1sc(-c2ccncc2)nc1OC(=O)c1ccc(F)cc1F returned PKA-R2B act 0.0, MsrA act -0.6, VIM-2 inhibitor 0.0, IMP-1 inh 10.1*, MsrA inh -0.6 and PKA-R1A act -9.5.
Screening CC(c1nc2ccccc2n1Cc1ccccc1)n1c(-c2cnccn2)nc2ccccc21 (stereo unspecified) returned MsrA inh -0.8.
For COc1ccccc1NC(=O)NCc1ccc(C)n1C the results were PKA-R2B act 0.5, MsrA act -2.5, VIM-2 inhibitor 10.6*, IMP-1 inh 2.1, MsrA inh -0.7 and PKA-R1A act -13.6.
`CC[C@H](C)[C@@H](CN[C@H](CCCCNC)CNC)NCC1CCCC1` gave PKA-R2B act 15.1, MsrA act 3.8, VIM-2 inhibitor 12.0*, IMP-1 inh -2.8, MsrA inh 0.5 and PKA-R1A act -10.9.
`CC(/C=N/NC(=O)c1ccncc1)=C\c1ccccc1` gave PKA-R2B act -1.0, MsrA act -8.1, VIM-2 inhibitor 0.3, IMP-1 inh -0.5, MsrA inh 5.2* and PKA-R1A act -9.6.
For COc1ccc(/C=N/Nc2cc(C)nc(NS(=O)(=O)c3ccc(C)cc3)n2)cc1 the results were PKA-R2B act -1.4, MsrA act -2.0, VIM-2 inhibitor -4.4, IMP-1 inh -2.7, MsrA inh 2.9 and PKA-R1A act -3.4.
Screening COc1ccc2cc1Oc1ccc(cc1)CC1c3c(cc(OC)c4c3Oc3cc5c(cc3O4)CCNC5C2)CCN1C (stereo unspecified) returned PKA-R2B act 0.2, MsrA act 0.1, VIM-2 inhibitor 5.8, IMP-1 inh 4.6* and PKA-R1A act 14.1.
`CC(C)(C)C(=O)NCCCc1nc2ccccc2n1CCCOc1ccc(Cl)cc1` gave PKA-R2B act -3.4, MsrA act 10.2*, VIM-2 inhibitor -4.5, IMP-1 inh -1.1, MsrA inh -0.2 and PKA-R1A act -12.1.
`CCN1CCN(C(=O)c2cc3c(=O)oc4ccc(C)cc4c3s2)CC1` gave PKA-R2B act 2.4, MsrA act -1.3, VIM-2 inhibitor 8.4*, IMP-1 inh -2.2, MsrA inh 1.8 and PKA-R1A act -1.9.
For COc1ccc(/C=C2\SC(=S)N(CCC(=O)NC3C=CS(=O)(=O)C3)C2=O)cc1 (stereo unspecified) the results were PKA-R2B act -11.9, MsrA act -4.5, VIM-2 inhibitor -3.6, IMP-1 inh 11.7*, MsrA inh 1.3 and PKA-R1A act -4.6.
For CC(=O)c1cc2c(cc1NC(=O)CCn1cnnn1)OCO2 the results were PKA-R2B act 5.9, MsrA act -2.6, VIM-2 inhibitor -0.2, IMP-1 inh -2.2, MsrA inh 3.5 and PKA-R1A act 1.1.
`CCCCN(C(=O)c1cccc(S(=O)(=O)N(C)c2ccc(C)cc2)c1)c1c(N)n(CC(C)C)c(=O)[nH]c1=O` gave PKA-R2B act -12.5, MsrA act -2.5, MsrA inh -0.2 and PKA-R1A act 0.6.
COc1ccc(-c2cc(=O)oc3c(C)c(OCC(=O)Nc4cccnc4)ccc23)cc1 was read as PKA-R2B act 1.5, MsrA act -2.2, VIM-2 inhibitor 0.1, IMP-1 inh 6.7*, MsrA inh 0.1 and PKA-R1A act 3.9.
CCCCN(C(=O)CSc1ncn[nH]1)c1c(N)n(Cc2ccccc2)c(=O)[nH]c1=O was read as PKA-R2B act 0.5, MsrA act -2.5, MsrA inh 0.8 and PKA-R1A act -7.8.
For O=C(N/N=C/C(Br)=C/c1ccccc1)c1ccc([N+](=O)[O-])cc1 the results were PKA-R2B act 1.6, MsrA act -3.7, VIM-2 inhibitor 0.3, IMP-1 inh 42.2*, MsrA inh 1.4 and PKA-R1A act -4.8.
For COC(=O)C1=C(C)NC(=O)/C1=C\N(C)C the results were PKA-R2B act -5.5, MsrA act -8.3, VIM-2 inhibitor -4.0, IMP-1 inh -3.2, MsrA inh 2.1 and PKA-R1A act -2.0.
Screening COc1ccccc1C#Cc1cnc2c(c1)C(=O)N([C@H](C)CO)C[C@H](C)[C@@H](CN(C)S(=O)(=O)c1cn(C)cn1)O2 returned PKA-R2B act 4.8, MsrA act -7.6, MsrA inh 0.2 and PKA-R1A act 12.2.
Screening Cc1cc(C)c2cc(C(=O)N3CCC(C(=O)c4ccc(F)cc4)CC3)[nH]c2c1 returned PKA-R2B act -0.2, MsrA act -1.9, VIM-2 inhibitor 0.6, IMP-1 inh 4.5*, MsrA inh 0.5 and PKA-R1A act -4.5.
Cn1c(=O)c2cc(NC(=O)NCCc3cccs3)ccc2n1-c1ccc(C(C)(C)C)cc1 was read as MsrA act -1.3.
CC(OC(=O)c1ccccc1)C(=O)NCc1ccco1 (stereo unspecified) was read as PKA-R2B act 5.4, MsrA act -5.2, MsrA inh 0.0 and PKA-R1A act 9.2.
For COc1ccc2nc(N3C(=O)CC(Cc4ccc(C)cc4)C3=O)sc2c1 (stereo unspecified) the results were PKA-R2B act -0.9, MsrA act 2.9, VIM-2 inhibitor -0.8, IMP-1 inh -3.6, MsrA inh -1.2 and PKA-R1A act -6.1.
For O=c1oc2c(O)c(O)cc3c(=O)oc4c(O)c(O)cc1c4c23 the results were PKA-R2B act -0.5, MsrA act -7.2, VIM-2 inhibitor -0.2, IMP-1 inh 6.1* and PKA-R1A act -8.1.
`CCOC(=O)C1CCCN(C(=O)/C(=C/c2ccco2)NC(=O)c2ccccc2)C1` (stereo unspecified) gave PKA-R2B act 0.3, MsrA act -2.7, VIM-2 inhibitor 1.5, IMP-1 inh 5.2*, MsrA inh 0.4 and PKA-R1A act 0.4.
`Cn1cc(-c2nnc(-c3ccccc3)o2)c2ccccc21` gave PKA-R2B act 8.0, MsrA act -3.8, VIM-2 inhibitor -0.1, IMP-1 inh 4.9*, MsrA inh 1.1 and PKA-R1A act -2.4.
